Source: PubChem (several laboratories)
In the library only some 2.6% were active in any assay of this set; here they are far more common.
Platelet DG rel – modulates dense granule release in human platelets; inhibition, %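 (compounds screened at 7.5 µM in platelet-rich plasma)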; actives 0.22% (n = 300,000); human platelet-rich plasma, SFLLRN dense granule ATP release, luminescence; AID 1663;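 active means mean replicate score, as percent of positive control, at or above 50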
Rce1 inhib – blocks yeast Ras-converting enzyme | calls only | Q03530 | yeast membranes, quenched prenylated peptide cleavage fluorescence | actives 0.27% (n = 290,000);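 active means fall in fluorescence gain of 50% or more versus controls, with final raw signal at or below 3038400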;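 further: plate controls were neutral control wells for no effect and wells lacking membranes for full effect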
VLA-4 inh – inhibition in a human VLA-4 binding assay; VLA-4 expressing cells, ligand binding flow cytometry; inhibition, % (about 7 µM as worked out from the volumes in the protocol); P13612; actives 0.2% (n = 330,000); AID 2557; in the data active means inhibition above about 50%
TAAR1 antag – antagonists of human TAAR1; CHO RD-HGA16 TAAR1, Fluo-8 calcium fluorescence, antagonist; inhibition, % at 3 µM; actives 1.5% (n = 360,000); AID 624466;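 active means inhibition above a per-plate cutoff, the mean inhibition of test compounds on that plate plus 3 SD, cut at about 49% in these data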;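 further: 0% = DMSO plus EC80 beta-PEA response and 100% = DMSO alone without agonist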
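Test system – hTAAR1-expressing CHO RD-HGA16 cells, Gα16-coupled · Reagent – β-PEA at EC80 concentration, post-compound challenge · Compound dosing – 3 µM, single point · Timing – 140 s kinetic read after compound, 140 s after agonist · Detection – Fluo-8 intracellular calcium dye fluorescence, real-time kinetic reads · Control set – DMSO and EC80 PEA controls · Repeats – n of 1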
TAAR1 ag – agonists of human TAAR1; Q96RJ0; actives 0.99% (n = 360,000); CHO RD-HGA16 TAAR1, Fluo-8 calcium fluorescence; vehicle wells 0%, saturating PEA agonist 100%; activation, % at 3 µM;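 active means activation above the mean activation of all test compounds in the run plus 3 SD, cut at about 38% in these data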
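Assay system – CHO-derived RD-HGA16 cells with stable Gα16 and human TAAR1 · Compound dosing – one-point dosing at 3 µM (nominal) · Incubation – 17-24 h seeding, 75 min 37 °C dye, 30 min RT · Measured by – kinetic Fluo-8 calcium fluorescence · Control set – DMSO vehicle as 0%, PEA at EC100 as 100% · Repeats – single well for each compound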
* = called active by the depositor; i = inactive; ? = inconclusive; . = no result given; + = active, no number.

SMILES | Platelet DG rel | Rce1 inhib | VLA-4 inh | TAAR1 antag | TAAR1 ag
CC(=O)N1CCN(c2ccc(NCc3ccc(-c4ccc(Br)cc4)o3)cc2)CC1 | . | . | -11 | 58* | 11
CCCN1C(=O)c2cc(C(=O)Nc3cccc(C(C)=O)c3)ccc2C1Nc1cccc(C(C)=O)c1 (centres undefined) | 20 | i | -2 | 74* | 14
COc1cc(C(=O)NNC(=S)NC(=O)c2ccc3c(c2)OCO3)cc(OC)c1OC | -18 | i | 20 | -30 | 44*
COc1ccc(NS(=O)(=O)c2ccc3c(c2)CCN3C(=O)CCC(=O)O)cc1OC | -5 | i | 20 | -7 | 0
Cc1ccc(Nc2ccc(C(=O)O)cc2N)cc1 | -3 | ? | 11 | -1 | 0
O=C(NCc1ccccc1)C(c1ccccc1F)n1c(=O)c(-c2ccco2)nc2ccccc21 (centres undefined) | . | . | . | -17 | 0
COc1ccc(-c2nc(CC(=O)O)cs2)cc1OC | -8 | + | 5 | -1 | 8
O=C(Nc1cccc(F)c1)C1CCN(C(=O)Cc2ccccc2)CC1 | 51* | i | 10 | -10 | 15
CCCCN(C(=O)CC1CCCC1)c1c(N)n(Cc2ccccc2)c(=O)[nH]c1=O | . | . | . | -5 | 1
COc1ccc(C#Cc2cccc(-c3nc(C(=O)NCc4ccc(Oc5ccccc5)cc4)cc4c3[C@@H](CCO)N(S(=O)C(C)(C)C)C4)c2)cc1OC (some centres undefined) | . | . | . | -20 | 5
CCCCNc1ccc(C(F)(F)F)cc1S(=O)(=O)NCCc1ccc(F)cc1 | . | . | . | 50* | 0
CCOc1ccc(NC(=S)N2CCN(S(=O)(=O)c3ccc(OC)cc3)CC2)cc1 | 3 | i | 10 | -12 | 3
O=C(NC(c1ccccc1)c1ccsc1)C1CCN(Cc2ccccc2)CC1 (centres undefined) | . | . | . | 13 | 10
COc1ccc(C(CNC(=O)c2cccc(N(C)C)c2)N2CCCC2)cc1 (centres undefined) | 5 | i | 29 | -7 | -1
N#Cc1ccc(-c2ccc(OCC(=O)Nc3cccnc3)cc2)cc1 | -2 | i | 24 | 59* | 10
Cc1c(C)c2cc(Cl)c(OCC(=O)NC3CC(C)(C)NC(C)(C)C3)cc2oc1=O | 5 | i | 9 | -18 | 2
CC(C)(C)C(=O)COC(=O)c1cccc(NC(=O)c2ccco2)c1 | 0 | i | 2 | 13 | 5
COc1ccc(-c2nc(-c3ccccn3)no2)cc1 | 61* | i | 9 | -6 | 12
Cc1ccc(S(=O)(=O)NCC2CCN(C(=O)C(=O)c3cccs3)CC2)cc1 | . | . | . | -12 | 2
COc1cc(OC)c(-c2c3cc(O)c(=O)cc-3oc3cc(O)c(O)cc23)cc1OC | . | . | -400 | 71* | 367*
O=C(CCl)N(c1ccccc1)c1c[nH]c2ccccc12 | -15 | i | 6 | -5 | 8
COc1ccc(Br)cc1/C=C/C(=O)c1ccc(NC(C)=O)cc1 | . | . | -2 | 56* | 13
NC(=O)CSc1ncc(-c2ccc([N+](=O)[O-])cc2)[nH]1 | -2 | i | 18 | -8 | 2
O=C(CNc1ccccc1)N/N=C/c1ccc([N+](=O)[O-])cc1 | 3 | i | 62* | -13 | 1
O=C(/C=C/c1ccc(OCCCF)cc1)Nc1ccnc(-c2cccnc2)n1 | -6 | i | -41 | 55* | 19
SMILES | Platelet DG rel | Rce1 inhib | VLA-4 inh | TAAR1 antag | TAAR1 ag
CN(C)CCCNc1nc2cc(-c3ccc4c(ccn4C)c3)sc2c(=O)n1C | . | . | . | -4 | -1
Cc1ccc(NS(=O)(=O)c2ccc(NC(=O)c3cccc(NC(=O)C(C)C)c3)cc2)cc1 | -9 | i | 4 | 53* | 8
COc1cc(-c2csc(N3CCOCC3)n2)cc(OC)c1OC | -1 | i | 16 | 9 | 6
COc1ccc(C(=O)NC(=S)NCc2cccnc2)cc1Br | 2 | i | -4 | -20 | 12
OC[C@@H]1CN(Cc2ccco2)C[C@H](n2cnc3c(Nc4ccccc4)ncnc32)O1 | . | . | . | -15 | 2
CCCCC[n+]1cccc2c3ccccc3ccc21 | 0 | + | -3 | 1 | 7
CCC1(c2ccccc2)NC(=O)N(CC(=O)Nc2ccccc2N2CCCC2)C1=O (centres undefined) | -2 | i | 0 | 3 | 39*
CCc1noc(C)c1C(=O)Nc1nnc(CC(C)C)s1 | -12 | i | 9 | -11 | 7
CC1Cc2nc(SCC(=O)N3CCN(c4ccccc4)CC3)n(CCc3ccccc3)c(=O)c2S1 (centres undefined) | -1 | i | 7 | 52* | 1
COc1cc(-c2cc(NC(C)=O)c3ncc(-c4ccc(C(C)=O)cc4)n3c2)cc(OC)c1OC | . | . | . | 48 | 10
CCOC(=O)c1c(NC(=O)COC(=O)c2nc(Cl)ccc2Cl)sc(C(=O)N(C)C)c1C | -18 | i | -2 | 51* | 12
O=C(Nc1ccccc1O)c1ccc2c(c1)C(=O)N(Cc1ccco1)C2=O | . | i | 3 | 51* | 14
CCCN(CC(=O)Nc1cc(Cl)ccc1Cl)C(=O)CN1C(=O)C2CCCCC2C1=O (centres undefined) | 3 | . | -6 | -24 | 0
COc1ccc(C(=O)Nc2ccccc2C(=O)NCc2ccco2)cc1OC | 13 | i | 6 | 54* | 17
COc1ccc(CN(CCC(c2ccc(F)cc2)C2CCOC(C)(C)C2)C(=O)c2ccco2)cc1 (centres undefined) | 2 | i | 1 | 64* | 12
Cc1cccc(/N=C/c2sc3ccccc3c2O)n1 | 51* | i | -9 | 2 | 1
N=c1oc2cc(O)ccc2cc1C(=O)Nc1ccccn1 | . | . | -15 | . | .
O=C(COC(=O)c1c[nH]c(=O)[nH]c1=O)Nc1ccccc1F | 22 | i | 17 | -26 | 1
CCc1nnc(N2CCN(c3ncnc4c3oc3ccccc34)CC2)s1 | 1 | i | . | -2 | 11
CC(=O)c1ccc(NC(=O)CNc2cc(S(=O)(=O)N3CCOCC3)ccc2N2CCCC2)cc1 | . | . | . | -13 | 1
O=C(COC(=O)C1CCN(C(=O)c2ccc(Cl)cc2)CC1)Nc1ccccc1F | . | . | 0 | -18 | 1
CCNc1nc(-c2sc(NC(=O)C(C)(C)C)nc2C)c(-n2cc(-c3ccccc3)nn2)s1 | . | . | . | 75* | 9
CC(=O)Nc1cccc(N/C(N)=N/c2nc(C)cc(C)n2)c1 | 8 | i | 10 | -3 | 1
CCNc1nc(NC#N)nc(SCC(=O)OCC)n1 | 55* | i | 14 | -16 | 14
CCc1nnc(NC(=O)c2ccc(NS(=O)(=O)c3ccccc3)cc2)s1 | -4 | + | -5 | -18 | 18
